Data set [1] in a line: Cmax in Wistar Hannover rat at 500 umol/kg, po qd measured on day 1. To be noted: in vivo.
Data set [2] relates to Rattus norvegicus. The data set is described as follows: Toxicity in Wistar Hannover rat kidney assessed as histopathogical changes at 500 to 2000 umol/kg, po qd administered for 7 days measured on day 8 by hematoxylin/eosin staining-based light microscopic analysis. To be noted: in vivo, 168 h. It counts as organism-based. An outline of the steps:
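Wistar Hannover rats, about 8 weeks old, were gavaged once daily (10 ml/kg) for 7 days. One day after the last dose they were killed by carotid exsanguination under isoflurane/oxygen. Kidneys were fixed in buffered formalin, embedded in paraffin, sectioned, stained with hematoxylin and eosin, and examined by light microscopy.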

The nature of data set [3]: Cmax in Sprague-Dawley rat at 2000 umol/kg, po qd administered for 7 days measured on day 7. In kind it is ADME, organism-based. On the set-up: dose 2000 umol/kg, route oral. To be noted: in vivo. An outline of the steps:
(§1)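 Toxicity study 2: 2 female satellite rats per dose group. Dosing was once daily by oral gavage (10 ml/kg) for 7 days. Tail-vein EDTA blood was taken at 2, 4, 6, 7 and 24 h on day 1 and on day 7, then chilled and centrifuged to plasma. Parent and M1 were quantified by LC-MS/MS, with M1 measured in negative electrospray mode.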

Data set [4] relates to Rattus norvegicus. The data set can be described thus: Toxicity in Wistar Hannover rat kidney assessed as increase in plasma creatinine level at 500 to 2000 umol/kg, po qd administered for 7 days measured on day 7. In kind it is organism-based. The settings on record: in vivo, 168 h. In a few lines:
(§2)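 Wistar Hannover rats, about 8 weeks old, were acclimatized about 2 weeks and randomized by body weight. Dosing was by oral gavage (10 ml/kg) once daily for 7 days, with vehicle controls. At the end of dosing, plasma (lithium heparin) was taken from the orbital plexus under isoflurane/oxygen anaesthesia, and urea and creatinine were measured.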

A short description of data set [5]: AUC (0 to 24 hrs) in Wistar Hannover rat at 2000 umol/kg, po qd measured on day 1. The settings on record: plasma.
In data set [6] the test system is Rattus norvegicus. The data set can be described thus: Toxicity in Wistar Hannover rat kidney assessed as increase in plasma urea level at 500 to 2000 umol/kg, po qd administered for 7 days measured on day 7. To be noted: in vivo, 168 h. In kind it is organism-based. In a few lines: as §2
A short description of data set [7]: AUC (0 to 24 hrs) in Sprague-Dawley rat at 500 umol/kg, po qd administered for 7 days measured on day 7. In kind it is ADME, organism-based. On the set-up: dose 500 umol/kg, time < 24 hr, route oral. The settings on record: plasma. In a few lines: as §1
The nature of data set [8]: AUC (0 to 24 hrs) in Sprague-Dawley rat at 2000 umol/kg, po qd administered for 7 days measured on day 7. In kind it is ADME, organism-based. On the set-up: time < 24 hr, dose 2000 umol/kg, route oral. To be noted: plasma. An outline of the steps: as §1
Data set [9] in a line: Solubility in rat urine at pH 7 after 5 hrs. In kind it is physicochemical. An outline of the steps:
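Samples in rat urine at pH 7.0 were incubated at 37°C for 5 hours. They were analysed by HPLC on a C18 column with photodiode array and single mass detection.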

The test system of data set [10] is Rattus norvegicus. The data set can be described thus: Toxicity in Wistar Hannover rat kidney assessed as crystals in urine at 500 to 2000 umol/kg, po qd administered for 7 days measured on day 7. In kind it is organism-based. The settings on record: in vivo, 168 h.
Data set [11] can be described thus: AUC (0 to 24 hrs) in Wistar Hannover rat at 500 umol/kg, po qd measured on day 1. To be noted: plasma.
Data set [12] in a line: Cmax in Sprague-Dawley rat at 500 umol/kg, po qd administered for 7 days measured on day 7. In kind it is ADME, organism-based. On the set-up: dose 500 umol/kg, route oral. The settings on record: in vivo. In a few lines:
as §1

Data set [13] in a line: Cmax in Wistar Hannover rat at 2000 umol/kg, po qd measured on day 1. To be noted: in vivo.
For data set [14], the system named is Rattus norvegicus. The data set can be described thus: Drug level in Wistar Hannover rat treated with [14C]-AZ'7847 at 500 umol/kg, po qd administered for 7 days measured on day 7 by radio monitoring method. To be noted: in vivo, 168 h. In kind it is ADME, organism-based.
Data set [15] has as its system Rattus norvegicus. The data set is described as follows: Drug metabolism in Wistar Hannover rat assessed as formation of benzene-1,2-disulfonamide metabolite M1 in plasma at 500 umol/kg, po qd administered for 7 days measured on day 7 by radio monitoring method. In kind it is ADME, organism-based. To be noted: in vivo, 168 h.
In data set [16] the test system is Rattus norvegicus. The data set is described as follows: Toxicity in Wistar Hannover rat kidney assessed as increase in plasma urea level at 435 to 900 umol/kg, po qd administered for 14 days measured on day 14. To be noted: in vivo, 336 h. In kind it is organism-based. In a few lines:
(§3)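 Female Wistar Hannover rats (10 per group), about 8 weeks old, were dosed by oral gavage (10 ml/kg) once daily for 14 days. The compound was given as a solution in 15% (w/v) hydroxypropyl-β-cyclodextrin in 0.2 M meglumine. At the end of dosing, plasma (lithium heparin) was taken from the orbital plexus under isoflurane/oxygen anaesthesia for plasma chemistry.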

Data set [17] can be described thus: AUC (0 to 24 hrs) in Sprague-Dawley rat at 435 umol/kg, po qd administered for 14 days measured on day 14. To be noted: plasma. On the set-up: dose 435 umol/kg, time < 24 hr, route oral. In kind it is ADME, organism-based. An outline of the steps: (§4)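 Toxicity study 3: 5 female animals per dose group for TK. The compound was given as a solution in 15% (w/v) hydroxypropyl-β-cyclodextrin in 0.2 M meglumine, by oral gavage (10 ml/kg) once daily for 14 days. Blood was microsampled at 2, 4, 6, 7 and 24 h on day 1 and on the last dosing day. Parent only was measured, not M1.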

The nature of data set [18]: AUC (0 to 24 hrs) in Sprague-Dawley rat at 10 umol/kg, po qd measured on day 1. It counts as ADME, organism-based. On the set-up: dose 10 umol/kg, time < 24 hr, route oral. The settings on record: plasma. An outline of the steps: (§5)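 Single-dose PK in male Sprague-Dawley rats (n = 3). Plasma was profiled over time for parent and for the amide-hydrolysis metabolite M1, and AUC0–24 and Cmax were derived. The dosing protocol follows earlier work.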

Data set [19] is described as follows: Cmax in Sprague-Dawley rat at 10 umol/kg, po qd measured on day 1. The settings on record: in vivo. On the set-up: dose 10 umol/kg, route oral. It counts as ADME, organism-based. In a few lines:
as §5

Data set [20] in a line: AUC (0 to 24 hrs) in Sprague-Dawley rat at 900 umol/kg, po qd administered for 14 days measured on day 14. In kind it is ADME, organism-based. On the set-up: dose 900 umol/kg, time < 24 hr, route oral. The settings on record: plasma. An outline of the steps: as §4
The test system of data set [21] is Rattus norvegicus. The data set is described as follows: Toxicity in Wistar Hannover rat kidney assessed as crystals in urine at 435 to 900 umol/kg, po qd administered for 14 days measured on day 14. It counts as organism-based. The settings on record: in vivo, 336 h.
In data set [22] the test system is Rattus norvegicus. The data set can be described thus: Toxicity in Wistar Hannover rat kidney assessed as increase in plasma creatinine level at 435 to 900 umol/kg, po qd administered for 14 days measured on day 14. It counts as organism-based. To be noted: in vivo, 336 h, in the assay text read “900 umol/kg” for “435 to 900 umol/kg”. An outline of the steps: as §3

A short description of data set [23]: AUC (0 to 24 hrs) in Sprague-Dawley rat at 435 umol/kg, po qd measured on day 1. It counts as ADME, organism-based. On the set-up: dose 435 umol/kg, time < 24 hr, route oral. The settings on record: plasma. An outline of the steps: as §4
Data set [24] in a line: Cmax in Sprague-Dawley rat at 435 umol/kg, po qd administered for 14 days measured on day 14. On the set-up: dose 435 umol/kg, route oral. To be noted: in vivo. In kind it is ADME, organism-based. An outline of the steps:
as §4

The nature of data set [25]: Cmax in Sprague-Dawley rat at 900 umol/kg, po qd administered for 14 days measured on day 14. In kind it is ADME, organism-based. On the set-up: dose 900 umol/kg, route oral. To be noted: in vivo. An outline of the steps: as §4
Data set [26] relates to Rattus norvegicus. The data set is described as follows: Toxicity in Wistar Hannover rat kidney assessed as change in plasma chemistry parameter at 435 umol/kg, po qd administered for 14 days measured on day 14. In kind it is organism-based. The settings on record: in vivo, 336 h. An outline of the steps:
as §3

Data set [27] can be described thus: Drug metabolism in cryopreserved human hepatocytes assessed as amide hydrolysis at 1 to 10 uM by LC-MS analysis. It counts as ADME, cell-based, Hepatocyte. In a few lines: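 Hepatocytes at 1 × 10^6 cells/ml in William's medium incubated at 37°C with gentle shaking under 5% CO2. Substrate was at […]. Metabolites were analysed by LC-MS.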
Data set [28] is described as follows: AUC (0 to 24 hrs) in Sprague-Dawley rat at 900 umol/kg, po qd measured on day 1. It counts as ADME, organism-based. On the set-up: time < 24 hr, dose 900 umol/kg, route oral. The settings on record: plasma. An outline of the steps:
as §4

Data set [29] in a line: Cmax in Sprague-Dawley rat at 900 umol/kg, po qd measured on day 1. In kind it is ADME, organism-based. On the set-up: dose 900 umol/kg, route oral. The settings on record: in vivo. An outline of the steps: as §4
Data set [30] is described as follows: Cmax in Sprague-Dawley rat at 435 umol/kg, po qd measured on day 1. In kind it is ADME, organism-based. On the set-up: dose 435 umol/kg, route oral. The settings on record: in vivo. An outline of the steps:
as §4

Converted amounts (≈) assume the structure as drawn.

A word on the Cmax: it is the highest concentration seen after dosing. Usually AUC(0-t) stands for exposure summed from dosing to a finite time, without extrapolation to infinity. Read a high AUC(0-t) as high exposure. One may read the AUC as concentration integrated over time. Lower therefore signals less exposure. What is called solubility is how much of the substance goes into solution per volume.

For the compound `NS(=O)(=O)c1ccccc1S(N)(=O)=O`, the Cmax in data set [1] came to 57 µM; in data set [3], 80 µM; in [12], 70 µM; in data set [13] it was 66 µM. For the same compound, the Activity result is “Non-toxic” with Rattus norvegicus [2], “Non-toxic” in the data set on Rattus norvegicus [4], “Non-toxic” with Rattus norvegicus [6] and “Toxic” in the data set with Rattus norvegicus [10]. For the same compound, the area under the curve AUC(0-t) at 24 h was determined as 1150 µM·h in [5] and 1080 µM·h in [11]. In addition, the results for the AUC at 24 h in data set [7] and in data set [8] were 1300 µM·h and 1250 µM·h, respectively. Further, in data set [9], the solubility at 5 h worked out at 83 µM (≈ 19.6 µg/mL). For the same compound, the Drug metabolism result with Rattus norvegicus [14] was “metabolite_detected”.

Take `NS(=O)(=O)c1ccccc1S(=O)(=O)N[14C](=O)c1ccc(C#Cc2ccccc2)cc1`: the Drug metabolism result in the data set with Rattus norvegicus [15] is listed as “metabolite_detected”.

As to `Cc1cc(C(=O)NS(=O)(=O)c2ccccc2S(N)(=O)=O)ccc1C#CC1CCC1`, the Activity entry in the data set with Rattus norvegicus [16] is given as “Toxic”; in the data set on Rattus norvegicus [21], “Toxic”; in the data set on Rattus norvegicus [22], “Toxic”; in the data set on Rattus norvegicus [26] it was “Non-toxic”. Moreover, the AUC at 24 h amounted to 2520 µM·h in data set [17] and 5000 µM·h in data set [20]. Moreover, the AUC(0-t) at 24 h stood at 58 µM·h in data set [18], 2220 µM·h in data set [23] and 5030 µM·h in data set [28]. Besides, the Cmax in data set [19] turned out to be 11 µM; in data set [24], 415 µM; in data set [25], 480 µM; in [29], 540 µM; in data set [30], 375 µM. In data set [27], the Drug metabolism result is recorded as “metabolite_not_detected”.

Source of the values: ChEMBL document CHEMBL3526126, “Amide hydrolysis of a novel chemical series of microsomal prostaglandin E synthase-1 inhibitors induces kidney toxicity in the rat” (Drug Metab Dispos, 2013).
